From ChEMBL document CHEMBL3352366, “Synthesis and biological evaluation of 2,3-dihydroimidazo[1,2-a]benzimidazole derivatives against Leishmania donovani and Trypanosoma cruzi” (Eur J Med Chem, 2014)
Active and inactive are the calls of the source. The calls are words filed in the database; no cut-off is given here.

Tests used:
Leishmania donovani [1] = experiment: Antileishmanial activity against intracellular amastigote stage of Leishmania donovani MHOM/ET/67/HU3 infected in human THP1 cells after 3 days by confocal microscopy; type: functional, organism-based; details: MHOM/ET/67/HU3, THP-1, 72 h
[2] = Cytotoxicity against human THP1 cells infected with intracellular amastigote stage of Leishmania donovani MHOM/ET/67/HU3; type: cell-based, THP-1
How it was run: (§1)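 Host THP-1 cytotoxicity was taken from the same intracellular amastigote images (PMA-differentiated, infected, 3-day compound exposure) by counting cell numbers normalized to 1 % DMSO. CC₅₀ is the average of duplicates; SI was calculated from EC₅₀ and CC₅₀.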

Trypanosoma cruzi [3] = experiment: Antitrypanosomal activity against intracellular Trypanosoma cruzi infected in human U2OS cells after 48 hrs by confocal microscopy; type: functional, organism-based
How it was run: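 T. cruzi tissue-culture trypomastigotes were raised in LLC-MK2 cells. U2OS cells and parasites were mixed, dispensed onto compound plates and incubated 48 h at 37 °C, 5 % CO₂. Cells were fixed with 4 % paraformaldehyde, DRAQ5-stained and imaged by confocal microscopy to count parasites and infection ratio. Controls: benznidazole 400 µM and 1 % DMSO. EC₅₀ derived from infection ratio normalized to the controls.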

[4] = Cytotoxicity against human U2OS cells infected with intracellular Trypanosoma cruzi; type: cell-based
How it was run: (§2)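 U2OS cytotoxicity was measured in the same 48 h T. cruzi infection assay by counting host cell numbers in the DRAQ5-stained confocal images to give CC₅₀. SI was calculated from EC₅₀ and CC₅₀.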

[5] = Selectivity index, ratio of IC50 for human THP1 cells to IC50 for intracellular amastigote stage of Leishmania donovani MHOM/ET/67/HU3; type: toxicity, cell-based, THP-1; details: read-out: Selectivity Index; how it was run: as §1
[6] = Selectivity index, ratio of IC50 for human U2OS cells to IC50 for intracellular Trypanosoma cruzi; type: toxicity, cell-based; details: U2OS cells versus intracellular Trypanosoma cruzi, read-out: Selectivity Index; how it was run: as §2
Leishmania donovani [7] = experiment: Antileishmanial activity against extracellular promastigote stage of Leishmania donovani MHOM/ET/67/HU3 incubated for 28 hrs followed by additional 20 hrs incubation
Leishmania donovani [8] = experiment: Antileishmanial activity against intracellular amastigote stage of Leishmania donovani MHOM/ET/67/HU3 infected in human THP1 cells assessed as reduction in parasite count at 12.5 uM after 3 days by confocal microscopy; type: functional, organism-based; details: THP-1
Trypanosoma cruzi [9] = experiment: Antitrypanosomal activity against intracellular Trypanosoma cruzi infected in human U2OS cells assessed as reduction in parasite count at 6.25 uM after 48 hrs by confocal microscopy; type: functional, organism-based
Trypanosoma cruzi [10] = experiment: Antitrypanosomal activity against intracellular Trypanosoma cruzi infected in human U2OS cells assessed as reduction in parasite count at 400 uM after 48 hrs by confocal microscopy; type: functional, organism-based
Trypanosoma cruzi [11] = experiment: Antitrypanosomal activity against intracellular Trypanosoma cruzi infected in human U2OS cells assessed as reduction in parasite count at 12.5 uM after 48 hrs by confocal microscopy; type: functional, organism-based

SMILES | EC50 (Leishmania donovani [1]) [µM] | EC50 (Trypanosoma cruzi [3]) [µM] | EC50 (Leishmania donovani [7]) [µM] | CC50 [2] [µM] | CC50 [4] [µM] | selectivity ratio [5] | selectivity ratio [6] | inhibition (Trypanosoma cruzi [3]) | growth inhibition (GI) (Leishmania donovani [8]) | growth inhibition (GI) (Trypanosoma cruzi [9]) | growth inhibition (GI) (Trypanosoma cruzi [10]) | growth inhibition (GI) (Trypanosoma cruzi [11])
CC(C)(C)c1ccc(CN2C3=NC(=O)CN3c3ccccc32)cc1 | > 50 | > 50 | – | > 50 | > 50 | – | – | – | – | – | – | –
CC(C)(C)c1ccc(C(=O)CN2C3=NCCN3c3ccccc32)cc1 | 39.4 | 36 | – | > 50 | > 50 | > 1.27 | > 1.39 | – | – | – | – | –
N#Cc1ccc(CN2C3=NCCN3c3ccccc32)cc1 | > 50 | – | – | > 50 | – | – | – | – | – | – | – | –
FC(F)(F)c1ccc(CN2C3=NCCN3c3ccccc32)cc1 | > 50 | 13.4 | – | > 50 | > 50 | – | > 3.75 | – | – | – | – | –
CC(C)c1ccc(CN2C3=NCCN3c3ccccc32)cc1 | > 50 | > 50 | – | > 50 | > 50 | – | – | – | inactive | – | – | –
CC(C)(C)c1ccc(OCCN2C3=NCCN3c3ccccc32)cc1 | 27.4 | 8.7 | – | 33.1 | 37.9 | 1.21 | 4.36 | – | – | – | – | –
FC(F)(F)Oc1ccc(CN2C3=NCCN3c3ccccc32)cc1 | > 50 | – | – | > 50 | – | – | – | – | – | – | – | –
O=C(Cn1ccnc1[N+](=O)[O-])NCc1ccccc1 [BENZNIDAZOLE] | – | 20.7 | – | – | > 50 | – | > 2.42 | – | – | – | Active | inactive
c1ccc(CN2C3=NCCN3c3ccccc32)cc1 | > 50 | – | – | > 50 | – | – | – | – | – | – | – | –
Fc1ccc(F)c(-c2ccc(CN3C4=NCCN4c4ccccc43)cc2)c1 | 32.5 | 4.49 | 9.22 | > 50 | 9.61 | > 1.54 | 2.14 | – | – | – | – | –
CC(C)(C)c1cccc(CN2C3=NCCN3c3ccccc32)c1 | 22.6 | 12.5 | 4.98 | > 50 | 34.6 | > 2.21 | 2.77 | – | – | – | – | –
Cc1cc2c(cc1C)N(Cc1ccc(C(C)(C)C)cc1)C1=NCCN12 | > 50 | > 50 | – | > 50 | > 50 | – | – | – | – | – | – | –
C[C@@H]1[C@H](O)[C@@H](C)/C=C/C=C/C=C/C=C/C=C/C=C/C=C/[C@H](O[C@@H]2O[C@H](C)[C@@H](O)[C@H](N)[C@@H]2O)C[C@@H]2O[C@](O)(C[C@@H](O)C[C@@H](O)[C@H](O)CC[C@@H](O)C[C@@H](O)CC(=O)O[C@H]1C)C[C@H](O)[C@H]2C(=O)O [AMPHOTERICIN B] | – | – | 0.22 | – | – | 30.2 | – | – | Active | – | – | –
CCCCCCCCCCCCCCCCOP(=O)([O-])OCC[N+](C)(C)C [MILTEFOSINE] | 4.83 | – | 11.1 | 18.9 | – | 3.91 | – | – | Active | – | – | –
CC(C)(C)c1ccc(CCN2C3=NCCN3c3ccccc32)cc1 | 25.3 | 12.7 | 20.8 | > 50 | 21 | > 1.98 | 1.65 | – | – | – | – | –
c1ccc(CN2C3=NCCN3c3ccccc32)nc1 | > 50 | > 50 | – | > 50 | > 50 | – | – | – | – | – | – | –
Fc1ccc(CN2C3=NCCN3c3ccccc32)cc1 | > 50 | > 50 | – | > 50 | > 50 | – | – | – | – | – | – | –
Cc1cc(C)cc(CN2C3=NCCN3c3ccccc32)c1 | > 50 | > 50 | – | > 50 | > 50 | – | – | – | – | – | – | –
CCc1ccc(CN2C3=NCCN3c3ccccc32)cc1 | 42 | 33.7 | – | > 50 | > 50 | > 1.19 | > 1.48 | – | – | – | – | –
CS(=O)(=O)c1ccc(CN2C3=NCCN3c3ccccc32)cc1 | > 50 | – | – | > 50 | – | – | – | – | – | – | – | –

Continued, in another order:

EC50 (Leishmania donovani [1]) [µM] | EC50 (Trypanosoma cruzi [3]) [µM] | EC50 (Leishmania donovani [7]) [µM] | SMILES | CC50 [2] [µM] | CC50 [4] [µM] | selectivity ratio [5] | selectivity ratio [6] | inhibition (Trypanosoma cruzi [3]) | growth inhibition (GI) (Leishmania donovani [8]) | growth inhibition (GI) (Trypanosoma cruzi [9]) | growth inhibition (GI) (Trypanosoma cruzi [10]) | growth inhibition (GI) (Trypanosoma cruzi [11])
5.29 | 2.1 | 1.48 | c1ccc(-c2ccc(CN3C4=NCCN4c4ccccc43)cc2)cc1 | 39.7 | 18.8 | 7.5 | 8.95 | – | – | – | – | –
5.4 | 1.6 | 1.71 | c1ccc2c(c1)N1CCN=C1N2Cc1ccc(C2CCCCC2)cc1 | 22.8 | 6.1 | 4.19 | 3.81 | – | – | – | – | –
13.7 | 5.56 | – | Clc1ccc(-c2ccc(CN3C4=NCCN4c4ccccc43)cc2)cc1 | 20 | 9.36 | 1.46 | 1.7 | – | – | – | – | –
14 | 8.24 | 1.26 | CC(C)(C)c1ccc(CN2C3=NCCN3c3cc(F)ccc32)cc1 | > 50 | 50 | > 3.57 | 6.07 | – | – | – | – | –
5.2 | > 50 | 1.53 | FC(F)(F)Oc1ccc(-c2ccc(CN3C4=NCCN4c4ccccc43)cc2)cc1 | 11 | > 50 | 2.11 | – | – | – | – | – | –
3.05 | 1.1 | 1.25 | CC(C)(C)c1ccc(CN2C3=NCCN3c3ccccc32)cc1 | > 50 | 36.5 | > 16.4 | 33.2 | Dose-dependent effect | Active | Active | – | –
12.5 | 3.09 | 2.73 | CC(C)(C)c1ccc(CN2C3=NCCCN3c3ccccc32)cc1 | > 50 | > 50 | > 3.98 | > 16.2 | – | – | – | – | –
10.3 | > 50 | 3.11 | FC(F)(F)c1ccc(-c2ccc(CN3C4=NCCN4c4ccccc43)cc2)cc1 | 30 | > 50 | 2.91 | – | – | – | – | – | –
17.8 | 7.45 | 1.75 | Cc1ccc(-c2ccc(CN3C4=NCCN4c4ccccc43)cc2)cc1 | 27.1 | 10.3 | 1.52 | 1.38 | – | – | – | – | –
10.2 | > 50 | 2.34 | COc1ccc(-c2ccc(CN3C4=NCCN4c4ccccc43)cc2)cc1 | 23 | > 50 | 2.25 | – | – | – | – | – | –
7.33 | 6.21 | 2.22 | CC(C)(C)c1ccc(CN2C3=NCCN3c3cc(Cl)ccc32)cc1 | 12.5 | 44.6 | 1.71 | – | – | – | – | – | –
8.88 | 8.89 | 1.49 | Fc1ccc(-c2ccc(CN3C4=NCCN4c4ccccc43)cc2)cc1 | 35 | > 50 | 3.94 | > 5.62 | – | – | – | – | –
11 | 19.6 | 1.8 | Cc1ccc2c(c1)N1CCN=C1N2Cc1ccc(C(C)(C)C)cc1 | 28.1 | > 50 | 2.55 | > 2.28 | – | – | – | – | –
12.5 | 38.7 | 2.01 | c1ccc(Oc2ccc(CN3C4=NCCN4c4ccccc43)cc2)cc1 | 48 | 20 | 3.82 | 0.52 | – | – | – | – | –
